From PubChem
Lmaj promast – Leishmania major promastigote growth inhibition, primary screen | AID 1063, 2008 | inhibition, % at 10 µM | Leishmania major promastigotes, resazurin fluorescence viability | hit rate 9% among 200,000; in the data active = inhibition above about 50%;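 also: promastigotes grown with compound for 44 hours at 28 °C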
PTEN del growth – growth suppression of PTEN-null HCT116, primary screen, cell-based, CellTiter-Glo | HCT116 PTEN-null viability, 60 h; active compounds read low | viability, % at 10 µM | hit rate 1.2% among 140,000 | AID 827, 2007;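 active = viability at or below a set limit, 4 SD under the median of all tested compounds, cut at about 3.7% in these data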;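 also: PTEN knockout HCT116 line with beta catenin targeted HCT116 as companion control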
bCat KO growth – primary screen for growth suppressors in beta-catenin knockout HCT116 cells (colon tumor, human); HCT116 beta-catenin knockout viability, CellTiter-Glo, 60 h; active compounds read low; viability, % at 10 µM; hit rate 1.5% among 140,000; AID 818, 2007;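 active = viability at or under a set limit, the compound median less 4 SD, cut at about 6% in these data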;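 also: 0% = Hyamine 1622 control at 20 µM and 100% = untreated cell control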
PMI activator – activators of human PMI, primary screen, biochemical, fluorescence intensity, near-Km mannose 6-phosphate; Mannose-6-phosphate isomerase (Homo sapiens), P34949; purified human PMI, coupled resazurin fluorescence, 20 min; active compounds read high; 1 = vehicle control, 0 substrate-free wells; activation factor at 20 µM; hit rate 0.005% among 190,000; AID 1214, 2008;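 active = activation factor of 2 or more at 20 µM, relative to plate controls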
Target sequence (P34949 whole entry, looked up): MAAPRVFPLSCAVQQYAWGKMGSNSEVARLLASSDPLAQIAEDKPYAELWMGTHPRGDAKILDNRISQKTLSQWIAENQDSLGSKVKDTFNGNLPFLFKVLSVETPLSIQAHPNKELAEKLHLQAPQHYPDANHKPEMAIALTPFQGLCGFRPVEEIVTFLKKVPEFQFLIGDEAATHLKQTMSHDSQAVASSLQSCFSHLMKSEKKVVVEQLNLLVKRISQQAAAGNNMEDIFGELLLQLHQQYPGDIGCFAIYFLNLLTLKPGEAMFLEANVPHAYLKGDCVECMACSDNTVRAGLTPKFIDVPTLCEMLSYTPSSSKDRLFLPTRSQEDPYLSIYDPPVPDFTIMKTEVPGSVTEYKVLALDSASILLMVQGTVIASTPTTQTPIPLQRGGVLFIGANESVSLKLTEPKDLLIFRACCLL
PMI act hi M6P – human PMI activators, high substrate, primary screen, biochemical, fluorescence intensity, near-saturating mannose 6-phosphate. coupled PMI enzyme assay, resazurin fluorescence, 20 min; active compounds read high; 1 = untreated enzyme, 0 = substrate-free blank. activation factor at 20 µM. hit rate 0.34% among 190,000;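 active = activation factor of 2 or more at 20 µM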
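assay system = human phosphomannose isomerase with PGI, G6PDH, diaphorase coupling enzymes | quantity = 15 ng/mL PMI | incubation = enzyme reaction with compound 20 min at room temperature | medium = HEPES pH 7.4 buffer with MgCl2 and Tween-20 | compound dosing = one concentration, 20 µM, in 1% DMSO | measured by = Diaphorase-driven resazurin-to-resorufin fluorescence, excitation 544, emission 590 nm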
Active calls of the source: *; x = no result shown. Most compounds without a hit are left out; they make up all but 9.6% or so of the library.

SMILES	Lmaj promast	PTEN del growth	bCat KO growth	PMI activator	PMI act hi M6P
Fc1cc(F)c2nc(Nc3nc4cc5c(cc4s3)OCO5)sc2c1	-9	6	1.3*	0.9	1.1
O=C(Nc1c(Cl)ccc2nsnc12)c1cccnc1	-3	92	95	1.1	1
CC(C)(C)c1ccc(OCCON2C(=O)CCC2=O)c(Cl)c1	-2	x	92	1	1
Cc1ccc(S(=O)(=O)N2C=CC(C(F)(F)F)=NCC2)cc1	-4	93	88	0.9	1
Cc1nc(NC(=O)c2ccccc2)sc1-c1csc(NCc2ccccc2)n1	86*	66	73	0.8	0.9
CCOP(=O)(OCC)c1nc(-c2ccc(C)cc2)oc1NCc1ccccc1	79*	74	86	0.9	0.9
COc1ccc(CCNC(=O)C2CCN(Cc3nc(-c4ccccc4C)oc3C)CC2)cc1OC	10	74	74	0.9	0.9
CCOCC(=O)Nc1c(C(=O)Nc2ccc3c(c2)OCCO3)oc2ccccc12	7	x	x	0.9	0.9
O=C(COc1ncnc2ccccc12)Nc1ccc(Cl)c([N+](=O)[O-])c1	72*	89	89	0.9	1
Cc1ccccc1Nc1nc(N)c2ccccc2n1	96*	x	x	1	1
CC(C)=NOCc1ccc(-c2cn([C@@H]3COC[C@H]3O)nn2)cc1	-6	97	80	1	1.1
O=C(NCc1cccnc1)C(=O)Nc1ccc([N+](=O)[O-])cc1	0	x	x	1.1	1.1
COc1ccc(NC(=O)c2ccc(NCCCN3CCOCC3)c([N+](=O)[O-])c2)cc1	55*	84	73	0.8	0.9
CC(C)C(=O)N1CCN(c2ccc([N+](=O)[O-])cc2Cl)CC1	50*	97	87	1	1.1
CC(=O)N(Cc1ccccc1)c1nc(-c2ccccc2)cs1	3	x	x	0.9	1
Clc1ccc(OCc2nnc(-c3ccccc3Br)o2)cc1	-8	103	99	0.9	1
Cn1cccc1/C=C1\CCC/C(=C\c2cccn2C)C1=O	44	67	64	0.9	1
FC(F)(F)c1cccc(CN2CCC(c3cc(-c4cccs4)n[nH]3)CC2)c1	13	x	x	1	0.9
c1ccc(C(Cc2nc(-c3cccnc3)no2)c2ccccc2)cc1	6	79	84	0.8	0.8
O=P(O)(O)C(O)C(F)(F)C(F)(F)C(F)(F)C(F)F (stereo not drawn)	-7	104	107	0.9	1
Cc1cccc(OCCC(=O)Nc2ccc(F)c(Cl)c2)c1	65*	83	92	0.7	0.9
Fc1ccc(CN2CCCCCCC2)cc1	46	106	94	1.1	1.1
Cc1ccc(C)c2[nH]c(=O)c(CN(Cc3ccc4c(c3)OCO4)Cc3nnnn3Cc3ccco3)cc12	58*	29	46	0.9	0.9
COC(=O)c1ccc(NC(=O)C2CCCN2S(=O)(=O)c2ccc(OC)cc2)cc1 (stereo not drawn)	58*	93	91	0.9	0.9
CC1N(C)c2cc(NC(=O)c3cccs3)c(P(=O)(Nc3ccc([N+](=O)[O-])cc3)N3CCOCC3)cc2C1(C)C (stereo not drawn)	59*	x	x	0.9	0.9
SMILES	Lmaj promast	PTEN del growth	bCat KO growth	PMI activator	PMI act hi M6P
O=C(Cc1cccs1)Nc1nc(-c2ccc(F)cc2F)cs1	98*	20	24	1.1	1
Cc1ccc(OCC(=O)NC2CCCC2)c(C)c1	-1	95	95	1	1
Cc1cc(Cl)c(OCCCN(C)C)c(Br)c1	79*	80	79	1	1.1
CC(C)CCNC(=O)C(c1ccc(O)cc1)N(Cc1cccs1)C(=O)C1COc2ccccc2O1 (stereo not drawn)	100*	16	37	0.8	0.9
CCOC(=O)CNC(c1ccccc1)c1cc(Br)ccc1NC(=O)OCC (stereo not drawn)	54*	79	73	0.8	0.9
CN=c1scc(C)n1/N=C/c1ccc(O)cc1O	58*	60	62	1	1
CCN1CCN(CC(O)COCCOc2ccc(Br)cc2)CC1 (stereo not drawn)	-6	85	83	1.3	1.2
CCN1C(=O)/C(=C\c2nc3ccccc3c(=O)n2CC)c2ccccc21	96*	x	x	0.9	1
O=C1CC(N2C(=O)/C(=C/C=C/c3ccccc3)SC2=S)C(=O)N1c1ccccc1 (stereo not drawn)	56*	37	56	1.1	0.9
CN(c1ccc(C(=O)Nc2ccc(Cl)cn2)cc1)S(=O)(=O)c1ccccc1	5	x	x	0.9	0.9
CCc1c(C(=O)N2CCN(c3ccccc3F)CC2)[nH]c(C)c1C(C)=O	-2	82	77	1	0.9
CCOC(=O)N1CCC(NC(=O)C2CCN(C(=O)c3cc4oc(C)cc4n3Cc3c(F)cccc3Cl)CC2)CC1	75*	x	x	0.9	0.9
O=S(=O)(NCCn1ccc2ccccc21)c1ccccc1	-4	84	88	0.8	0.8
Cc1cc(NC(=O)c2ccccc2)sc1C	-2	72	76	1	1
CSc1nncc(/C(C)=N\Nc2cccc(C)c2)n1	9	93	92	1.5	2.4*
COc1ccc(N2CCN(C(CNC(=O)C(=O)NCc3ccc4c(c3)OCO4)c3ccco3)CC2)cc1 (stereo not drawn)	17	x	x	1	1
CCN1CCS/C1=C\C=C\C1=[N+](CC)CCS1	100*	x	x	0.9	0.9
Cn1ccnc1C(=O)c1cc(SCC(=O)N2CCOCC2)nc2ccccc12	7	x	x	1.1	1
CC1CN(c2nc3ccccc3nc2C(C#N)C(=O)NC2CCCCC2)CC(C)O1 (stereo not drawn)	x	x	x	1	0.9
c1cnc2ccc(C(c3nnnn3C3CCCCC3)N3CCN4CCCC4C3)cc2c1 (stereo not drawn)	72*	96	101	1	0.9
CC(O)CNCCCOc1cccc(Oc2ccccc2)c1 (stereo not drawn)	99*	x	x	1	1
O=C(COC(=O)c1oc2ccccc2c1COc1ccccc1)NCCN1C(=O)CSC1=O	-1	94	90	0.8	0.8
COc1cc2nc(SCc3ccc(Cl)cc3Cl)n(Cc3cccs3)c(=N)c2cc1OC	48	59	59	0.9	0.8
Cc1cnc(C(=O)Nc2ccccc2F)cn1	-4	105	89	0.8	0.9
COc1c(C)cc(C(=O)C2CCCN(Cc3ccc(Oc4ncccn4)cc3)C2)cc1C (stereo not drawn)	82*	x	x	0.9	1
CCC(C)(C)NC(=O)C(c1ccncc1)N(C(=O)Cn1nnc2ccccc21)c1cc2c(cc1C(C)=O)OCO2 (stereo not drawn)	-5	x	x	1	1.1
